Results on three compounds are retold here after ChEMBL document CHEMBL4354869, “pH-Dependent Grafting of Cancer Cells with Antigenic Epitopes Promotes Selective Antibody-Mediated Cytotoxicity” (J Med Chem, 2020).

Active and inactive are the calls of the source. The rule behind the calls is not given here. Square brackets hold non-standard residues; d marks the D form. Peptide text beside a SMILES is read from it. * marks the point of attachment. Dnp = O=[N+]([O-])c1ccc(*)c([N+](=O)[O-])c1; Gla = N[C@@H](CC(C(=O)O)C(=O)O)C(=O)O; Aad = N[C@@H](CCCC(=O)O)C(=O)O

Series [1] deals with Lipid bilayer. As to the kind of experiment: Binding affinity to POPC large unilamellar vesicle at 1:300 ratio measured after 30 mins at pH 5 to 7.4 by circular dichroism spectroscopic analysis. In short, it runs like this: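 Peptide (20 μM stock in 5 mM sodium phosphate pH 8.0; 7 μM final) mixed with POPC LUVs (extruded, 100 nm pores) at 1:300, pH lowered with HCl, 30 min RT. Far-UV CD 260–200 nm in 0.1 cm cuvette, ≥5 scans averaged, liposome spectrum subtracted; expressed as mean residue molar ellipticity.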
On the technique in general: Circular dichroism is widely used to follow secondary structure.

For series [2], the system named is MDA-MB-231. As to the kind of experiment: Induction of opsonization in human MDA-MB-231 cells assessed as increase in recruitment of anti-DNP antibody to cell surface at 1 uM measured after 5 to 10 mins at pH 6 to 7.4 by AlexaFluor-488-conjugated anti-DNP antibody based flow cytometry. It counts as functional. In a few lines:
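Conjugate pre-incubated 1 h RT at 20 μM in 5 mM sodium phosphate pH 9.0, diluted, then pH adjusted with citrate buffer. MDA-MB-231 (350000 cells, suspension) exposed to 1 μM for 5 or 10 min, 37 °C, pH 7.4 or 6.0, washed, stained with 25 μg/mL anti-DNP-A488 30 min at 4 °C, PFA-fixed. Flow cytometry, ≥3000 events; fold over pH 7.4 antibody-only cells.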

Series [3] is described as follows: Drug internalization in human MDA-MB-231 cells assessed as increase in fluorescence at 1 uM measured after 30 mins at pH 6 to 7.4 in presence of FITC-labeled anti-human IgG by flow cytometric method. The note with it: mda-mb-231, pH 6, 0.5 h. The series is classed as ADME, cell-based. In a few lines:
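Control for specificity: MDA-MB-231 treated with 1 μM conjugate at pH 7.4 or 6.0 (5–10 min, 37 °C), washed, then incubated ± 25 μg/mL FITC anti-human IgG in PBS/10% FBS, 30 min at 4 °C, fixed, read by flow cytometry.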

For series [4], the system named is MDA-MB-231. As to the kind of experiment: Induction of opsonization in human MDA-MB-231 cells assessed as increase in recruitment of anti-FITC antibody to cell surface at 1 uM measured after 5 to 10 mins at pH 6 to 7.4 by Alexa Fluor 647 conjugated anti-FITC antibody based flow cytometry. The series is classed as functional. In short, it runs like this:
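Cells in suspension (350000 MDA-MB-231) given 1 μM pH-adjusted conjugate for 5 or 10 min at 37 °C, pH 7.4 or 6.0, washed, then Alexa Fluor 647 anti-FITC mouse mAb in PBS/10% FBS 30 min at 4 °C, PFA-fixed. Flow cytometry, ≥3000 events; fold over pH 7.4 antibody-only cells; mean ± SEM, n = 3.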

The subject of series [5] is Lipid bilayer. Put plainly: Binding affinity to POPC large unilamellar vesicle at 1:300 ratio measured after 30 mins at pH 5 to 7.4 by tryptophan fluorescence spectroscopic analysis. In a few lines:
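Peptide (7 μM final, from 20 μM stock in 5 mM sodium phosphate pH 8.0) with extruded 100 nm POPC LUVs at 1:300; pH set with HCl, 30 min RT before tryptophan emission spectra were recorded.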

`CC[C@H](C)[C@H](NC(=O)[C@@H]1CCCN1C(=O)[C@H](CC(N)=O)NC(=O)[C@H](CCC(N)=O)NC(=O)[C@H](CCC(=O)O)NC(=O)[C@@H](N)CCCCNc1ccc([N+](=O)[O-])cc1[N+](=O)[O-])C(=O)N[C@@H](Cc1ccc(O)cc1)C(=O)N[C@@H](Cc1c[nH]c2ccccc12)C(=O)N[C@@H](C)C(=O)N[C@@H](CCCNC(=N)N)C(=O)N[C@@H](Cc1ccc(O)cc1)C(=O)N[C@@H](C)C(=O)N[C@@H](CC(=O)O)C(=O)N[C@@H](Cc1c[nH]c2ccccc12)C(=O)N[C@@H](CC(C)C)C(=O)N[C@@H](Cc1ccccc1)C(=O)N[C@H](C(=O)N[C@H](C(=O)N1CCC[C@H]1C(=O)N[C@@H](CC(C)C)C(=O)N[C@@H](CC(C)C)C(=O)N[C@@H](CC(C)C)C(=O)N[C@@H](CC(C)C)C(=O)N[C@@H](CC(=O)O)C(=O)N[C@@H](CC(C)C)C(=O)N[C@@H](C)C(=O)N[C@@H](CC(C)C)C(=O)N[C@@H](CC(C)C)C(=O)N[C@H](C(=O)N[C@@H](CC(=O)O)C(=O)N[C@@H](C)C(=O)N[C@@H](CC(=O)O)C(=O)N[C@@H](CCC(=O)O)C(=O)NCC(=O)N[C@H](C(=O)NCC(N)=O)[C@@H](C)O)C(C)C)[C@@H](C)O)[C@@H](C)O` (H-K(Dnp)EQNPIYWARYADWLFTTPLLLLDLALLVDADEGTG-NH2): the outcome with Lipid bilayer [1] and with MDA-MB-231 [2] was Active. Moreover, in series [3], the Drug uptake entry is “Not Active”.
For the compound `CC[C@H](C)[C@H](NC(=O)[C@@H]1CCCN1C(=O)[C@H](CC(N)=O)NC(=O)[C@H](CCC(N)=O)NC(=O)[C@H](CCC(=O)O)NC(=O)[C@@H](N)CCCCNc1ccc([N+](=O)[O-])cc1[N+](=O)[O-])C(=O)N[C@@H](Cc1ccc(O)cc1)C(=O)N[C@@H](Cc1c[nH]c2ccccc12)C(=O)N[C@@H](C)C(=O)N[C@@H](CCCNC(=N)N)C(=O)N[C@@H](Cc1ccc(O)cc1)C(=O)N[C@@H](C)C(=O)N[C@@H](CC(C(=O)O)C(=O)O)C(=O)N[C@@H](Cc1c[nH]c2ccccc12)C(=O)N[C@@H](CC(C)C)C(=O)N[C@@H](Cc1ccccc1)C(=O)N[C@H](C(=O)N[C@H](C(=O)N1CCC[C@H]1C(=O)N[C@@H](CC(C)C)C(=O)N[C@@H](CC(C)C)C(=O)N[C@@H](CC(C)C)C(=O)N[C@@H](CC(C)C)C(=O)N[C@@H](CCCC(=O)O)C(=O)N[C@@H](CC(C)C)C(=O)N[C@@H](C)C(=O)N[C@@H](CC(C)C)C(=O)N[C@@H](CC(C)C)C(=O)N[C@H](C(=O)N[C@@H](CC(=O)O)C(=O)N[C@@H](C)C(=O)N[C@@H](CC(=O)O)C(=O)N[C@@H](CCC(=O)O)C(=O)NCC(=O)N[C@H](C(=O)NCC(N)=O)[C@@H](C)O)C(C)C)[C@@H](C)O)[C@@H](C)O` (H-K(Dnp)EQNPIYWARYA[Gla]WLFTTPLLLL[Aad]LALLVDADEGTG-NH2), the result in the series on Lipid bilayer [1] and in the series on MDA-MB-231 [2] was Active. In addition, the Drug uptake entry in series [3] was “Not Active”.
Turning to `CC[C@H](C)[C@H](NC(=O)[C@@H]1CCCN1C(=O)[C@H](CC(N)=O)NC(=O)[C@H](CCC(N)=O)NC(=O)[C@H](CCC(=O)O)NC(=O)[C@H](CSC1CC(=O)N(CCC(=O)NOCCOCCOCCOCCOCCOCCC(=O)NCCCNC(=O)c2ccc(-c3c4ccc(=O)cc-4oc4cc(O)ccc34)c(C(=O)O)c2)C1=O)NCC(N)=O)C(=O)N[C@@H](Cc1ccc(O)cc1)C(=O)N[C@@H](Cc1c[nH]c2ccccc12)C(=O)N[C@@H](C)C(=O)N[C@@H](CCCNC(=N)N)C(=O)N[C@@H](Cc1ccc(O)cc1)C(=O)N[C@@H](C)C(=O)N[C@@H](CC(=O)O)C(=O)N[C@@H](Cc1c[nH]c2ccccc12)C(=O)N[C@@H](CC(C)C)C(=O)N[C@@H](Cc1ccccc1)C(=O)N[C@H](C(=O)N[C@H](C(=O)N1CCC[C@H]1C(=O)N[C@@H](CC(C)C)C(=O)N[C@@H](CC(C)C)C(=O)N[C@@H](CC(C)C)C(=O)N[C@@H](CC(C)C)C(=O)N[C@@H](CC(=O)O)C(=O)N[C@@H](CC(C)C)C(=O)N[C@@H](C)C(=O)N[C@@H](CC(C)C)C(=O)N[C@@H](CC(C)C)C(=O)N[C@H](C(=O)N[C@@H](CC(=O)O)C(=O)N[C@@H](C)C(=O)N[C@@H](CC(=O)O)C(=O)N[C@@H](CCC(=O)O)C(=O)NCC(=O)N[C@H](C(=O)NCC(N)=O)[C@@H](C)O)C(C)C)[C@@H](C)O)[C@@H](C)O` (stereo partly drawn), the result in the series on MDA-MB-231 [4] and in the series on Lipid bilayer [5] was Active.
